Data set [1] can be described thus: Clearance in Sprague-Dawley rat at 2 mg/kg, iv. Format: ADME, organism-based. On the set-up: dose 2 mg/kg, route intravenous. The settings on record: in vivo. The method in brief: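 Rat PK: IV dose 2 mg/kg in PEG400/water (70:30); oral dose 30 mg/kg in PEG400/H2O/Tween (80/18/2). Values are the mean of 3 rats.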
The nature of data set [2]: Cmax in B10.R3 mouse at 30 mg/kg, po. Format: ADME, organism-based. On the set-up: dose 30 mg/kg, route oral. The following applies: in vivo. The method in brief:
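Mouse PK: IV dose 1 mg/kg in PEG400/water (70:30); oral dose 30 mg/kg given as a suspension in 30% Cremophor. Values are the mean of 3 mice.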

In data set [1], `CC(C)(C[C@@](O)(Cc1cc2ccc(C#N)cc2[nH]1)C(F)(F)F)c1cc(S(C)(=O)=O)cc2c1OCC2` gave a clearance of 51 mL/min/kg. Also, the Cmax in data set [2] is 6190 ng/mL.

The values are drawn from ChEMBL document CHEMBL1909618, “Non-steroidal dissociated glucocorticoid agonists: indoles as A-ring mimetics and function-regulating pharmacophores” (Bioorg Med Chem Lett, 2011).
